Laboratory results taken from ChEMBL document CHEMBL4513216, “Probing the Open Global Health Chemical Diversity Library for Multistage-Active Starting Points for Next-Generation Antimalarials” (ACS Infect Dis, 2020).

Assay: Toxicity liver stage against HepG2, at 10uM
Format: cell-based
Set-up: test concentration 10 uM, cell line HepG2-A16-CD81EGFP
Conditions: human, HepG2-A16-CD81EGFP cells; read-out: INHIBITION
How it was run: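 Uninfected HepG2-A16-CD81EGFP cells, 3 × 10^3 per well, 1536-well, plated on prespotted compound at 10 μM final, parasite-free screening media added to match infected plates; puromycin 10 μM positive, DMSO 0.5% negative; run in parallel with 48 h PbLuc assay at 37 °C, 5% CO2; viability by CellTiter-Glo luminescence, normalized to controls.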

Going from `NC(=O)c1c(SCCN2CCCCC2)sc2c(O)cc(=O)[nH]c12` to `Cc1ccccc1C1(C(=O)NCCN2CCCC2)CCOCC1`, the cytotoxicity at 10 µM rises from -13.7% to -7.54%.

First: Cc1cccc2c1cnn2CCC(=O)NCC(=O)N(C)C
Second: CC(C)CCC(=O)N(C)CC(=O)Nc1ccc(Br)cn1
The cytotoxicity at 10 µM of the first is higher: 7.03% for the first, -8.39% for the second.

First: O=C(c1ccnnc1)N1CCO[C@H]2[C@H](Oc3cccnc3)CC[C@@H]21
Second: CCc1nc(C2CCCN(C(=O)c3ccncc3)C2)no1 (stereo not given)
The cytotoxicity at 10 µM of the first is higher: 8.39% for the first, -13% for the second.

Going from `O=C(N[C@]12CC1CN(C(=O)c1ccco1)C2)c1cccc(F)c1` (stereo not given in full) to `O=C(Cc1cccc(F)c1)NCCCNC(=O)c1cccc(O)c1`, the cytotoxicity at 10 µM rises from -15.3% to 1.06%.

First: CCCN(C)S(=O)(=O)N1CCCC1c1ccco1 (stereo not given)
Second: CN(C)C(=O)CN1CCCC1c1cccc(Cc2ccccc2F)n1 (stereo not given)
The cytotoxicity at 10 µM of the first is lower: -8.72% for the first, -6.94% for the second.

Going from `c1cncc(-c2noc(CN3CCCCC3Cn3cccn3)n2)c1` (stereo not given) to `c1ccc(CN2CCc3ncnc(-c4cccnc4)c3CC2)nc1`, the cytotoxicity at 10 µM falls from -2.42% to -75.7%.

Going from `Cc1csc2ncc(-c3ccnc(N4CCCN(C)CC4)n3)c(=O)n12` to `CCc1c(C(=O)N2CCN(c3cnccn3)CC2)cnn1C(C)(C)C`, the cytotoxicity at 10 µM falls from -6.97% to -13%.

Compared with `CNC(=O)CN1CCOC(c2ccccc2C(F)(F)F)C1` (stereo not given), `COCCOCCNC(=O)C(C)Oc1ccccc1C(F)(F)F` (stereo not given) is lower in cytotoxicity at 10 µM: 0.71% for the first, 0.295% for the second.

Going from `Cc1nc(C(C)C)sc1C(=O)N1CCC(C(N)=O)CC1` to `Cc1nc(C)c(C(=O)N2CCCC2(C)C(=O)NC2CCCC2)o1` (stereo not given), the cytotoxicity at 10 µM falls from 1.68% to 0.61%.

First: CN(Cc1ccc(F)c2cccnc12)C1CCS(=O)(=O)C1 (stereo not given)
Second: CN(C)c1cc(C(F)(F)F)nc(N2CCCC2c2ccccn2)n1 (stereo not given)
The cytotoxicity at 10 µM of the first is higher: 5.93% for the first, 5.36% for the second.

Compared with `CCN1CCN(C(=O)CCC2CCN(C(C)CCC(=O)OC)CC2)CC1` (stereo not given), `CCOc1ccc(Cl)cc1C(C(=O)O)N1CCC(CO)CC1` (stereo not given) is higher in cytotoxicity at 10 µM: 0.9% for the first, 2.93% for the second.

Going from `Fc1cccc(N2CCOC3(CCCN(c4cnccn4)C3)C2)c1` (stereo not given) to `O=C(NCC1(O)CCCCC1)c1coc(COc2cccc(F)c2)n1`, the cytotoxicity at 10 µM falls from 5.89% to -136%.

Going from `O=C(Cc1ccc(F)cc1)NCC(O)(c1cccs1)C1CC1` (stereo not given) to `CCOc1ccc(NC(=O)NCC(C)(O)c2cccs2)cc1` (stereo not given), the cytotoxicity at 10 µM rises from -39.3% to -0.579%.

First: CCc1ccccc1NCc1nc2[nH]c(C)c(C)c(=O)n2n1
Second: Cc1noc(C)c1CSCc1nc(N)c2ccccc2n1
The cytotoxicity at 10 µM of the first is higher: 7.98% for the first, 5.15% for the second.

Compared with `CC(=O)N1CCCC(c2ccnc(Nc3cnccn3)c2)C1` (stereo not given), `CC(=O)N1CCC(Nc2ccc(Br)cc2C#N)C1` (stereo not given) is lower in cytotoxicity at 10 µM: 9.37% for the first, 2.5% for the second.

Going from `Cc1nc(COC[C@@H]2CC[C@H]3[C@H](CCN3c3ncccn3)O2)cs1` to `N#Cc1cccc(N2CCC(c3nccn3Cc3cscn3)CC2)n1`, the cytotoxicity at 10 µM falls from 2.19% to 1.46%.

First: O=C(NCc1ccc(N2CCCC2)nc1)N1CCc2sccc2C1
Second: Fc1ccc(CN2CCCN(Cc3cscn3)CC2)cc1
The cytotoxicity at 10 µM of the first is lower: -6.87% for the first, 2.62% for the second.

First: CCc1ncc2c(n1)CN(Cc1nnc(C)o1)CC2
Second: CC(C)c1ncc2c(n1)CN(Cc1nnc(Cc3ccccc3)o1)CC2
The cytotoxicity at 10 µM of the first is higher: -12.1% for the first, -12.6% for the second.

Compared with `Cc1cc(CN2CCC(CNC(=O)c3nccc4ccccc34)C2)[nH]n1` (stereo not given), `COc1ccccc1OCc1cc(C(=O)N2CCC(C(C)O)CC2)n[nH]1` (stereo not given) is lower in cytotoxicity at 10 µM: 14.1% for the first, 0.127% for the second.

Compared with `CCOc1ccc(Cl)c(C(=O)NC(C)C(N)=O)n1` (stereo not given), `CC(C)NC(=O)N(C)C1CCN(c2ccccc2Cl)C1=O` (stereo not given) is lower in cytotoxicity at 10 µM: 7.53% for the first, -4.56% for the second.

Compared with `CS(=O)(=O)NC[C@]12COC[C@H]1CN(C(=O)C1CCSCC1)C2`, `O=C(C1CN(CC2CCOCC2)CC12CCOCC2)N1CCCC1` (stereo not given) is higher in cytotoxicity at 10 µM: -112% for the first, 6.65% for the second.

Going from `O=C([C@@H]1COC[C@H]2CN(C3CCOCC3)C[C@H]21)N1CCOCC1` to `O=C(NCC1CCOCC1)[C@@H]1CC[C@@H]2[C@@H](CCN2Cc2ccncc2)O1`, the cytotoxicity at 10 µM rises from -4.14% to 4.85%.

First: COCCCN(C)C(=O)Cn1cccc(OC)c1=O
Second: CCN(Cc1cc(Cl)ccc1OC)Cc1ncnn1CC
The cytotoxicity at 10 µM of the first is higher: 7.52% for the first, 3.9% for the second.

First: CN(C(=O)C1CCCC1)C(c1cccc(F)c1)c1ccccn1 (stereo not given)
Second: O=C(NCc1nnc2n1CCC2)NCC1(c2cccc(F)c2)CC1
The cytotoxicity at 10 µM of the first is higher: 6.07% for the first, -6.03% for the second.

Compared with `CCc1cc(N[C@@H]2C[C@@H]3CC[C@H]2C3)n2nccc2n1`, `CC(C)c1n[nH]c(C2CN(C(=O)c3ccnc(C4CC4)n3)CCO2)n1` (stereo not given) is lower in cytotoxicity at 10 µM: -2.24% for the first, -12.6% for the second.

First: Cc1c(NC(=O)c2ncn[nH]2)cccc1C(=O)NC(C)(C)C
Second: CS(=O)(=O)NCCNc1ncnc2cccc(F)c12
The cytotoxicity at 10 µM of the first is lower: -8.93% for the first, 3.17% for the second.

Going from `O=S1(=O)CCC(n2cc(C3=CCN(CCN4CCCCC4)CC3)cn2)C1` (stereo not given) to `CCn1ncc(S(=O)(=O)NC2(CN3CCOCC3)CCCCC2)c1C`, the cytotoxicity at 10 µM rises from -8.29% to 3.83%.

First: CC1=N[C@@]2(CC[C@@H]3CN(Cc4ccccc4C)C[C@@H]32)C(=O)N1CC1CC1
Second: Cn1cccc1C(=O)N1CC[C@H]2[C@@H]1CCC(=O)N2CC1CC1
The cytotoxicity at 10 µM of the first is higher: -2.6% for the first, -11.1% for the second.

First: N#Cc1csc(CN(CC(=O)N2CCCC2)CC2CCCO2)c1 (stereo not given)
Second: O=C(O)CCC(=O)N1CCC(c2noc3cc(F)ccc23)CC1
The cytotoxicity at 10 µM of the first is higher: -6.26% for the first, -14.8% for the second.

Going from `COc1ccc(CNCC2CNc3cc(C)nn3C2)cn1` (stereo not given) to `COc1cc(N2CC[C@H]3OCC[C@@]3(COc3nccc(C)n3)C2)ncn1`, the cytotoxicity at 10 µM rises from -16.5% to 11.8%.

Compared with `CCC1(CC)CC(=O)N(CC(O)c2cc(F)ccc2F)C1=O` (stereo not given), `CC[C@@H]1N(Cc2ccc(F)cc2)CCC[C@]12CCC(=O)N2CCOC` is higher in cytotoxicity at 10 µM: -4.42% for the first, 11.5% for the second.

Compared with `COc1cccc(CN2C[C@H]3CCNCC[C@H]3S2(=O)=O)c1`, `CCCN1CCC[C@]2(CCC(=O)N2Cc2ccncc2)[C@H]1CC` is higher in cytotoxicity at 10 µM: -8.81% for the first, -1.16% for the second.

First: COCCN1CCN(c2nc(C3CCCC3)nc3c2cnn3C)CC1
Second: CCN1CCN(c2nc(O)cc(Cc3ccccc3F)n2)CC1
The cytotoxicity at 10 µM of the first is lower: -1.91% for the first, -1.83% for the second.

First: CNC(=O)[C@H]1C[C@@H]2CN(C(=O)c3ccsc3)C[C@@H]2N1S(C)(=O)=O
Second: Cn1cc([C@@H]2CN(S(C)(=O)=O)C[C@H]2N)c2ccncc21
The cytotoxicity at 10 µM of the first is lower: -2.42% for the first, 2.61% for the second.

Going from `CCn1cnnc1CNC(=O)N(C)Cc1ccc2c(c1)OCO2` to `CN1C[C@H](O)C[C@H]1c1nc(-c2ccc3c(c2)OCO3)no1`, the cytotoxicity at 10 µM rises from -5.83% to 6.88%.

Going from `CC(Cn1ccnc1)NCc1nncn1C1CCCCC1` (stereo not given) to `CCn1c(Cn2cccn2)nnc1C1CCN(Cc2ccc(C)o2)CC1`, the cytotoxicity at 10 µM rises from -4.54% to -1.14%.

Compared with `Cc1ccc(-c2nc(CN3CCn4c(nnc4C4CC4)C3)cs2)o1`, `CCCc1noc(-c2ccc(-n3ncc(C(=O)O)c3C)nc2)n1` is lower in cytotoxicity at 10 µM: -0.215% for the first, -1.4% for the second.

Going from `Cn1ccnc1SCCNC(=O)c1cc(S(N)(=O)=O)ccc1F` to `CS(=O)(=O)Nc1cccc(CNC(=O)CCc2ccsc2)c1`, the cytotoxicity at 10 µM rises from -3.45% to 2.24%.

Compared with `Cn1cc(NC(=O)Cc2cccs2)c(=O)n(C)c1=O`, `Cc1[nH]ncc1CCCNC(=O)Nc1ccccc1` is lower in cytotoxicity at 10 µM: 0.393% for the first, -2.2% for the second.

First: O=C1CO[C@@H]2CNC[C@H]2N1CC1CC1
Second: Cc1nc[nH]c1CN(Cc1ccccc1)C1CC(C)(C)NC(C)(C)C1
The cytotoxicity at 10 µM of the first is lower: -95.7% for the first, 0.968% for the second.
